Data on three compounds can be found in paper PMC3701953 (Bioorganic & medicinal chemistry letters, 2013).

Several values for one entry are separate records, joined by “and”; a condition that tells them apart may be missing. Equal entries are not always repeated. Where two headings read alike, the source gives them in different places.

The subject of data set [1] is HIV-1 NL4-3. The following applies: read-out: anti-HIV-1 activity in cell culture EC50; MAGI cells; cited from earlier work.
The subject of a further data set is MAGI cells. As to the kind of experiment: Compound toxicity in MAGI cells by MTS dye reduction. Format: cell-based. For orientation: Formazan colour is commonly taken as a measure of viable cells.
Data set [2] has as its system HIV-1 NL4-3. The data set can be described thus: In vitro anti-HIV-1 NL4-3 antiviral assay in MAGI cells. The format is cell-based. The following applies: HIV-1 NL4-3, MAGI cells, mean of three determinations; for EC50: read-out: EC50 (SD), concentration for 50% inhibition of virus replication; for EC90: read-out: EC90 (SD), concentration for 90% reduction of virus replication. An outline of the steps: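 MAGI cells carrying an LTR–β-galactosidase reporter were infected with HIV-1 in the presence of test compound. Infection and Tat expression drive the reporter through the HIV-1 LTR. Cells were lysed 6 days after infection, and β-galactosidase activity was read by chemiluminescence. Values are the mean of three determinations.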

The nature of data set [3]: Stability in pooled, mixed-gender human liver microsomes. The format is in vitro ADME. An outline of the steps: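 Test compound incubated with 0.5 mg/mL microsomal protein in 100 mM potassium phosphate (pH 7.4), with 5 mM MgCl₂, 5 mM G-6-P, 0.5 U/mL G-6-P-DH and 2 mM NADPH. Mixtures were preincubated 3 min at 37 °C, started with NADPH and run 60 min. Aliquots taken at 0, 15, 30, 45 and 60 min were quenched in ice-cold acetonitrile and centrifuged. Supernatant analysed by reversed-phase HPLC-UV at 360 nm. Mean of three determinations, S.D.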

The target in another data set is CYP 3A4 (Homo sapiens, UniProt P08684). As to the kind of experiment: CYP 3A4 substrate activity in pooled human liver microsomes. The format is in vitro ADME. As to conditions: relative to control (100%). In general terms: Liver microsomes are vesicles of endoplasmic reticulum, rich in cytochrome P450 enzymes.
In a further data set the target is CYP 2D6 (Homo sapiens, UniProt P10635). As to the kind of experiment: CYP 2D6 substrate activity in pooled human liver microsomes. The format is in vitro ADME. As to conditions: for Substrate Activity % ±S.D.: dextromethorphan 200 µM, relative to control (100%). Summed up:
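Pooled human liver microsomes incubated with the probe substrate and a range of test compound concentrations in 100 mM potassium phosphate (pH 7.4) with 5 mM MgCl₂. Mixtures were preincubated 3 min at 37 °C, then started with NADPH (final 2 mM). Substrate and metabolite were quantified by reversed-phase HPLC-UV: CYP3A4, testosterone/6β-hydroxytestosterone at 254 nm; CYP2D6, dextromethorphan/dextrorphan at 278 nm. Mean of three determinations, S.D.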

CYP 2D6, sequence (P10635 whole entry): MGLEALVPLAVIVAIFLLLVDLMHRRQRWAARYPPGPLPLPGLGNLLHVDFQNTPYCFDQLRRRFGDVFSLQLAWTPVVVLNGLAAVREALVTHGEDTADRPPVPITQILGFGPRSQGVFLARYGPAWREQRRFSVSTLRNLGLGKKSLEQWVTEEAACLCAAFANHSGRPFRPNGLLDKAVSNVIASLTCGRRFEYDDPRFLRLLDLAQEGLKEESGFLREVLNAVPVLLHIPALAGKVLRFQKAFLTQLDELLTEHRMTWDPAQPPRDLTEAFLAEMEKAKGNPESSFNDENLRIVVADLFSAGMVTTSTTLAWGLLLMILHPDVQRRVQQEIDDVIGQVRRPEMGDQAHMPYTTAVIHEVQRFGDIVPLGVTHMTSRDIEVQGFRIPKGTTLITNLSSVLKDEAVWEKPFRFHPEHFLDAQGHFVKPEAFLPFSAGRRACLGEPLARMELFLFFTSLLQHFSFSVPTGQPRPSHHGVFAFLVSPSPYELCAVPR
CYP 3A4, sequence (P08684 whole entry): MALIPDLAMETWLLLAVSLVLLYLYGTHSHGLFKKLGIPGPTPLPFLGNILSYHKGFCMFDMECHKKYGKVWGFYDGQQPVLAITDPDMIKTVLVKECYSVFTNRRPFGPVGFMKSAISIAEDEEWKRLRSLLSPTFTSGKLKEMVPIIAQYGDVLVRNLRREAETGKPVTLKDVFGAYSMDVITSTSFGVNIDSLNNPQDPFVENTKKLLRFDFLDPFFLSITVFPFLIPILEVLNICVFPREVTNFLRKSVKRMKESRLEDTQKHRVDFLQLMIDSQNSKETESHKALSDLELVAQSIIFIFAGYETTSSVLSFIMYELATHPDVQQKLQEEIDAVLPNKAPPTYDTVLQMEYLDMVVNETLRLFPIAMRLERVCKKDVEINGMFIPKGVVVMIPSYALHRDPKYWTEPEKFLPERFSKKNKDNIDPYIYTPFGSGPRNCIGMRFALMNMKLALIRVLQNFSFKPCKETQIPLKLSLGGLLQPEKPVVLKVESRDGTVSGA

For `O=C(O)C(=O)C=C(O)c1cc(Cc2ccc(F)cc2F)cn(Cc2ccccc2F)c1=O` [compound 1, 4-(5-(2,4-difluorobenzyl)-1-(2-fluorobenzyl)-2-oxo-1,2-dihydropyridin-3-yl)-4-hydroxy-2-oxobut-3-enoic acid], in the data set on HIV-1 NL4-3 [1], the EC50 is 500 nM.
In the data set on MAGI cells, “(1R,2R)-4-(5-(2,4-difluorobenzyl)-1-(2-fluorobenzyl)-2-oxo-1,2-dihydropyridin-3-yl)-4-hydroxy-N-(2-hydroxycyclopentyl)but-3-enamide [compound 4]” yielded a CC50 of 137 µM. Besides, in the data set with HIV-1 NL4-3 [2], the EC50 was found to be 42.2 nM and the EC90 came to 871 nM.
As for “(1S,2S)-4-(5-(2,4-difluorobenzyl)-1-(2-fluorobenzyl)-2-oxo-1,2-dihydropyridin-3-yl)-4-hydroxy-N-(2-hydroxycyclopentyl)but-3-enamide [compound 3]”, the CC50 in the data set with MAGI cells (read-out: CC50, concentration to reduce cell viability by 50%, MAGI cells, MTS dye reduction) was 40.4 µM. Further, in data set [3], the “stability in pooled human liver microsomes (result in words)” value is given as “relatively stable”. Further, the “Substrate Activity % ±S.D.” value on CYP 3A4 (testosterone 100 µM, compound 3 at 12.5 µM) came out at 109 ±13%; at CYP 3A4 (testosterone 100 µM, compound 3 at 25 µM) it was 97 ±18%; at CYP 3A4 (testosterone 100 µM, compound 3 at 50 µM) it was 112 ±15%; on CYP 3A4 (triazolam 200 µM, compound 3 at 12.5 µM) it was 124 ±23%; at CYP 3A4 (triazolam 200 µM, compound 3 at 25 µM), 98 ±7%; at CYP 3A4 (triazolam 200 µM, compound 3 at 50 µM), 100 ±8%. Moreover, the “Substrate Activity % ±S.D.” value is listed as 86 ±7% on CYP 2D6 (compound 3 at 12.5 µM), 87 ±17% on CYP 2D6 (compound 3 at 25 µM) and 87 ±13% on CYP 2D6 (compound 3 at 50 µM). The EC50 with HIV-1 NL4-3 [2] was 25 nM and 25.1 nM. Further, in the data set with HIV-1 NL4-3 [2], the EC90 was found to be 415 nM. Also, at CYP 2D6 (pooled human liver microsomes, dextromethorphan as substrate), the “inhibition or activation of CYP 2D6 (result in words)” value is listed as “neither a significant inhibitor nor an activator”.
